Measurements: ChEMBL document CHEMBL1629448, “Identification and synthesis of novel inhibitors of acetyl-CoA carboxylase with in vitro and in vivo efficacy on fat oxidation” (J Med Chem, 2010)
Active and inactive are the calls of the source. The rule behind the calls is not given here.

Tests used:
[1] = AUC (0 to infinity) in Wistar rat plasma at 10 mg/kg, po; assay type: ADME, organism-based; set-up: time infinity, dose 10 mg/kg, route oral
How it was run: (§1)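 Female Wistar rats given a single oral dose of 10 mg/kg in 10% DMSO. Plasma and liver sampled at eight time points over 24 h, three animals killed per time point. Drug levels measured by LC-MS/MS with an internal standard. […] Values are means ± SD (n = 3).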

[2] = AUC (0 to infinity) in Wistar rat plasma at 3 mg/kg, iv; assay type: ADME, organism-based; set-up: dose 3 mg/kg, route intravenous, time infinity
How it was run: (§2)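 Wistar rats given an intravenous bolus of 3 mg/kg in 5% solutol solution. Plasma sampled at eight time points over 24 h. Drug quantified by LC-MS/MS against an internal standard. C0h is the concentration immediately after dosing; AUC0-inf, clearance, t1/2 and Vdss were also derived.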

[3] = Volume of distribution at steady state in Wistar rat plasma at 3 mg/kg, iv; assay type: ADME, organism-based; set-up: dose 3 mg/kg, route intravenous; how it was run: as §2
[4] = Drug concentration in Wistar rat plasma at 10 mg/kg, po measured 6 hrs post dose; assay type: ADME, organism-based; set-up: dose 10 mg/kg, route oral; conditions: read-out: Drug uptake; how it was run: as §1
[5] = Tmax in Wistar rat liver at 10 mg/kg, po; assay type: ADME, organism-based; set-up: dose 10 mg/kg, route oral; how it was run: as §1
[6] = Half life in Wistar rat plasma at 10 mg/kg, po; assay type: ADME, organism-based; set-up: dose 10 mg/kg, route oral; how it was run: as §1
Rattus norvegicus = assay: Plasma concentration in Wistar rat at 3 mg/kg, iv measured immediately after dosing; assay type: ADME, organism-based; set-up: dose 3 mg/kg, route intravenous; conditions: in vivo; how it was run: as §2
[7] = biological target: T1, Peroxisome proliferator-activated receptor delta (Homo sapiens) (UniProt Q03181); assay: Inhibition of PPARdelta
T1 sequence (whole entry): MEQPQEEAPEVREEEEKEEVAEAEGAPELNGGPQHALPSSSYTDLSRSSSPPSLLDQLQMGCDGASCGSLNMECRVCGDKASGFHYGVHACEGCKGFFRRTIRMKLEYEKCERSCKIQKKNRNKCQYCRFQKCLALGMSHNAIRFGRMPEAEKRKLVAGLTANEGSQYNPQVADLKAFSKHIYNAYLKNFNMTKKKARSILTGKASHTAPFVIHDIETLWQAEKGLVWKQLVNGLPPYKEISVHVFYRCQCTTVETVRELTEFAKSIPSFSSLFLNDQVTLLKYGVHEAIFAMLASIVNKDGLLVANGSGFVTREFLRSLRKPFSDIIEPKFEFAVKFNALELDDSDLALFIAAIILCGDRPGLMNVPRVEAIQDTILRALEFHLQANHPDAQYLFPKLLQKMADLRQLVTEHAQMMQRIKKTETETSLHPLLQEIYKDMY

[8] = Inhibition of N-terminal His-tagged rat recombinant ACC2 expressed in high five insect cells by ATP consumption assay
[9] = Cmax in Wistar rat liver at 10 mg/kg, po; assay type: ADME, organism-based; set-up: dose 10 mg/kg, route oral; how it was run: as §1
Hepatocyte = assay: Stimulation of fat oxidation in human hepatocytes assessed as release of 3H2O from ss-oxidation of [9,10(n)-3[3H]palmitic acid after 4 hrs; assay type: functional, cell-based
How it was run: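 Attached human hepatocytes washed with PBS, then incubated in DMEM with 5 μM ³H-palmitic acid (15000 Bq/ml), 0.2 mg/mL BSA, 500 μM L-carnitine, 0.1% DMSO, 25 mM glucose and inhibitor. Started with 0.5 μCi [³H]palmitate. ³H₂O release measured after 4 h by scintillation. Expressed as fold of the 0 μM control; means ± SEM (n = 4).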

[10] = Ratio of AUC (0 to infinity) in liver to plasma of Wistar rat at 10 mg/kg, po; assay type: ADME, organism-based; set-up: dose 10 mg/kg, route oral
How it was run: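 Female Wistar rats received a single oral 10 mg/kg dose in 10% DMSO. Plasma and liver were sampled at eight time points over 24 h, with three animals killed per time point. Drug levels were measured by LC-MS/MS against an internal standard. Liver/plasma ratio was calculated from AUC0-inf.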

AUC(0-inf) [1]: 19 µM·h | AUC(0-inf) [2]: 5.6 µM·h | Vd [3]: 2.6 L/kg | concentration at 6 h [4]: 1.59 µM | Tmax [5]: 2 h | half-life [6]: 1.8 h | concentration (Rattus norvegicus): 5.2 µM | inhibition [7]: inactive | Cmax [9]: 21.8 µM | Kp [10]: 6
Compound: CC(=O)N[C@@H](C)CCc1ccc(Oc2ccc(OC(C)C)nc2)cc1
IC50 [8]: 400 nM | Activity (Hepatocyte): Dose-dependent effect
